Experimental data published in ChEMBL document CHEMBL3616402, “A novel series of indazole-/indole-based glucagon receptor antagonists” (Bioorg Med Chem Lett, 2015).
Calls of active or inactive are those of the source. The rule behind the calls is not given here.

How the values were obtained:
Mus musculus [1] = test: Reduction in glucagon-induced glucose excursion in glucagon receptor humanized mouse model of acute glucagon challenge model at 1 to 10 mg/kg, po dosed 1 hr before glucagon challenge; type: functional, organism-based
Outline: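 hGCGR-humanized mice given compound orally at 1, 3 or 10 mg/kg one hour prior to IP glucagon (15 µg/kg); blood glucose followed as change from time 0.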

Homo sapiens = organism: Homo sapiens; test: Selectivity index, ratio of IC50 for human glucose dependent insulinotropic peptide receptor to IC50 for human glucagon receptor
[2] = Drug level in glucagon-induced glucose excursion in glucagon receptor humanized mouse model of acute glucagon challenge model at 1 mg/kg, po dosed 1 hr before glucagon challenge and measured after 60 mins post dose; type: ADME, organism-based; settings: in vivo, read-out: Drug uptake
Outline: (§1)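 Glucagon-receptor-humanized (hGCGR) mice dosed orally at 1, 3 or 10 mg/kg one hour before IP glucagon challenge (15 µg/kg); drug level measured at 60 min.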

[3] = Plasma clearance in Wistar rat at 0.5 mg/kg, iv or 2 mg/kg, po; type: ADME, organism-based
Outline: (§2)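 Wistar rats given 0.5 mg/kg iv and 2 mg/kg po; plasma concentration–time profiles used to derive plasma clearance, steady-state volume of distribution, half-life and dose-normalized AUC (µM·h·kg/mg).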

[4] = Half life in Wistar rat at 0.5 mg/kg, iv or 2 mg/kg, po; type: ADME, organism-based; settings: in vivo; outline: as §2
Glucagon receptor [5] = molecular target: T1, Glucagon receptor (Homo sapiens, UniProt P47871); test: Displacement of [125I]glucagon from human glucagon receptor expressed in CHO cell membranes
Outline: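 Binding: displacement of [125I]glucagon from human GCGR in membranes prepared from a CHO cell line stably expressing hGCGR; IC50 reported in nM.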

[6] = molecular target: T2, Gastric inhibitory polypeptide receptor (Homo sapiens, UniProt P48546); test: Antagonist activity against human glucose dependent insulinotropic peptide receptor by cAMP accumulation assay; type: functional
T2 sequence (P48546 whole entry): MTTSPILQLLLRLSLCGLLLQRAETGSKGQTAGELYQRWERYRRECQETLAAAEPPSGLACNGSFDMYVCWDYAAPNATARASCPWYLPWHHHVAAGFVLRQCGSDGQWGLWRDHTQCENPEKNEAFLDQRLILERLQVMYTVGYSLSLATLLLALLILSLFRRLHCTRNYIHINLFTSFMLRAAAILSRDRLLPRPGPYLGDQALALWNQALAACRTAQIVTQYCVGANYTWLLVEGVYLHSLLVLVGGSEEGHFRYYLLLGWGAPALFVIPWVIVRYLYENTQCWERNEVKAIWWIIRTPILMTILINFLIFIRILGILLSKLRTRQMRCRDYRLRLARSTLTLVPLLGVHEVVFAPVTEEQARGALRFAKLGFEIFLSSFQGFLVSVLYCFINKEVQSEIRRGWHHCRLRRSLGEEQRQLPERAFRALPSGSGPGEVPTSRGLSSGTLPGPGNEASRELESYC
Outline: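 Selectivity counter-screen: cAMP production measured in CHO cells expressing human GIPR; IC50 (potency) determined.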

[7] = Volume of distribution at steady state in Wistar rat at 0.5 mg/kg, iv or 2 mg/kg, po; type: ADME, organism-based; settings: in vivo, read-out: Vdss; outline: as §2
[8] = Oral bio availability in Wistar rat 2 mg/kg; type: ADME, organism-based; settings: in vivo
Outline: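 Oral bioavailability from Wistar rats dosed 2 mg/kg po with 0.5 mg/kg iv reference dose; F (%) from plasma exposure.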

[9] = Drug level in glucagon-induced glucose excursion in glucagon receptor humanized mouse model of acute glucagon challenge model at 10 mg/kg, po dosed 1 hr before glucagon challenge and measured after 60 mins post dose; type: ADME, organism-based; settings: in vivo, read-out: Drug uptake; outline: as §1
Glucagon receptor [10] = molecular target: T1, Glucagon receptor; test: Antagonist activity against human glucagon receptor expressed in CHO cells assessed as reduction in glucagon-induced cAMP production; type: functional, cell-based
[11] = Drug level in glucagon receptor humanized ob/ob mouse acute model at 3 mg/kg, po after 3 hrs; type: ADME, organism-based; settings: in vivo, read-out: Drug uptake
Mus musculus [12] = test: Reduction in blood glucose levels in glucagon receptor humanized ob/ob mouse acute model at 3 mg/kg, po after 1 to 6 hrs; type: functional, organism-based
Outline: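 hGCGR ob/ob mice (N = 10–12 per group) dosed orally at 3 mg/kg at 0 h with food removed at 0 h; ambient blood glucose monitored over 6 h versus vehicle control, significance at each time point.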

[13] = Drug level in glucagon receptor humanized ob/ob mouse acute model at 3 mg/kg, po after 1 hrs; type: ADME, organism-based; settings: in vivo, read-out: Drug uptake
Rattus norvegicus = test: Dose normalized AUC in Wistar rat at 0.5 mg/kg, iv or 2 mg/kg, po; type: ADME, organism-based; settings: in vivo; outline: as §2
[14] = Drug level in glucagon-induced glucose excursion in glucagon receptor humanized mouse model of acute glucagon challenge model at 3 mg/kg, po dosed 1 hr before glucagon challenge and measured after 60 mins post dose; type: ADME, organism-based; settings: in vivo, read-out: Drug uptake; outline: as §1

T1 sequence (P47871 whole entry): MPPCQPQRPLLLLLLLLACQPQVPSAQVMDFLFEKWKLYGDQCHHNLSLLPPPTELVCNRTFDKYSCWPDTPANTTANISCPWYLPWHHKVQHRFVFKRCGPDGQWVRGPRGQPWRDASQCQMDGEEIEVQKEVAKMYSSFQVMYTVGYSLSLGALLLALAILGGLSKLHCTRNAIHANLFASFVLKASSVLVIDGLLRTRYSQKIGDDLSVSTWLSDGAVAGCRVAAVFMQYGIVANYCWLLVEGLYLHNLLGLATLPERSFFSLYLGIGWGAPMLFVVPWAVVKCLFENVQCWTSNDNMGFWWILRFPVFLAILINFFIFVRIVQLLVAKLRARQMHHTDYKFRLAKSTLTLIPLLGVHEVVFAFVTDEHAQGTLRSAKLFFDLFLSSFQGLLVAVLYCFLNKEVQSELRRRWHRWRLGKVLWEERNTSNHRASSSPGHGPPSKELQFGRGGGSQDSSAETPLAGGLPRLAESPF

In the case of `COc1ccc(C(F)(F)F)cc1-c1nn(C(C)c2ccc(C(=O)NCCC(=O)O)cc2)c2cc(-c3ccc(C)cc3)ccc12` (stereo unspecified), the inhibition (Mus musculus [1]) is reported as “Active”, the Ratio IC50 (Homo sapiens) is reported as 170 and the concentration at 1 h [2] is reported as 180 nM. It also gave a clearance [3] of 6.3 mL/min/kg, a half-life [4] of 1.5 h and an IC50 (Glucagon receptor [5]) of 2.6 nM. For the same compound, the IC50 [6] was 1300 nM, the Vd [7] was 0.65 L/kg and the bioavailability [8] was 44%. For the same compound, the concentration at 1 h [9] was 2540 nM, the IC50 (Glucagon receptor [10]) was 7.6 nM and the concentration at 3 h [11] was 280 nM. The inhibition (Mus musculus [12]) was “Active”, the concentration at 1 h [13] was 400 nM and the AUC/dose (Rattus norvegicus) was 2 µM·kg·h/mg. The concentration at 1 h [14] was 500 nM.
